Experimental data as given in ChEMBL document CHEMBL1137155, “Identification of [(naphthalene-1-carbonyl)-amino]-acetic acid derivatives as nonnucleoside inhibitors of HCV NS5B RNA dependent RNA polymerase” (Bioorg Med Chem Lett, 2004).

What was measured:
[1] = target: RNA-directed RNA polymerase (Hepacivirus hominis, UniProt O39930); test: Inhibitory concentration against HCV NS5B RNA dependent RNA polymerase
How it was run: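 Enzyme: recombinant C-terminally truncated NS5B from genotype 1b, BK strain. Inhibitor was pre-incubated with the enzyme for 15 min. An RNA template, NTPs and [α-32P]GTP were then added, and the reaction ran for 2 h at room temperature. Product RNA was collected by filtration, and incorporated radioactivity was measured by scintillation counting.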

DNA polymerase beta = DNA polymerase beta (Homo sapiens, UniProt P06746); test: Inhibitory concentration against human beta polymerase

Sequence of RNA-directed RNA polymerase (O39930 whole entry, the tested form may be a part): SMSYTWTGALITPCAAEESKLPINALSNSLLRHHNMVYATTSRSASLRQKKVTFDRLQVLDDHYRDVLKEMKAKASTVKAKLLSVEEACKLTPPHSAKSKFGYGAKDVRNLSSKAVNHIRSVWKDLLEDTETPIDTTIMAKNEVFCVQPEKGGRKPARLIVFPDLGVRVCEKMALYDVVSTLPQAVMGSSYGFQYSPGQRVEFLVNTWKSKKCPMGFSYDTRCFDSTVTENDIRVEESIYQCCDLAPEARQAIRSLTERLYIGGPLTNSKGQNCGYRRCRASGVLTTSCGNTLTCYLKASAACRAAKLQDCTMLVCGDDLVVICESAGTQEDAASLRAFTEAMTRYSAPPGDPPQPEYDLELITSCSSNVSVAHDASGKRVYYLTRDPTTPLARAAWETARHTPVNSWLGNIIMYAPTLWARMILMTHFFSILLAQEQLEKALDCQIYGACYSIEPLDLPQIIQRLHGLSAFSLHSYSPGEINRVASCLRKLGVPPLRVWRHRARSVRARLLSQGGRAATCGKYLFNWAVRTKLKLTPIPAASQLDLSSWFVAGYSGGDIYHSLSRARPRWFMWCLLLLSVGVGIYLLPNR

IC50 [1] [nM] | IC50 (DNA polymerase beta) [nM] | Compound
2900 | – | C#CCOC(=O)N(CC(=O)O)C(=O)c1c(Br)ccc2c(C(F)(F)F)c(OC)ccc12
2000 | – | COc1ccc2c(C(=O)N(C)CC(=O)O)c(Br)ccc2c1C(F)(F)F
1400 | – | COc1ccc2c(C(=O)NC(CCC(=O)O)C(=O)O)c(F)ccc2c1C(F)(F)F (stereo unspecified)
4900 | – | CCCOC(=O)N(CC(=O)O)C(=O)c1c(Br)ccc2c(C(F)(F)F)c(OC)ccc12
11300 | – | COC(=O)N(CC(=O)O)C(=O)c1c(OC)ccc2c(C(F)(F)F)c(OC)ccc12
15200 | – | COC(=O)N(CC(=O)O)C(=O)c1c(F)ccc2c(C(F)(F)F)c(OC)ccc12
3100 | – | CCOC(=O)N(CC(=O)O)C(=O)c1c(Br)ccc2c(C(F)(F)F)c(OC)ccc12
120 | – | COc1ccc2c(C(=O)NC(CCC(=O)O)C(=O)O)c(Br)ccc2c1C(F)(F)F (stereo unspecified)
1400 | – | COC(=O)N(CC(=O)O)C(=O)c1c(Br)ccc2c(C(F)(F)F)c(OC)ccc12
2100 | – | COc1ccc2c(C(=O)NC(CC(=O)O)C(=O)O)c(F)ccc2c1C(F)(F)F (stereo unspecified)
5100 | – | COc1ccc2c(C(=O)N(C)CC(=O)O)c(Cl)ccc2c1C(F)(F)F
910 | – | COc1ccc2c(C(=O)NC(CC(=O)O)C(=O)O)c(Br)ccc2c1C(F)(F)F (stereo unspecified)
3300 | – | C=CCOC(=O)N(CC(=O)O)C(=O)c1c(Br)ccc2c(C(F)(F)F)c(OC)ccc12
490 | – | COc1ccc2c(C(=O)NC(CCC(=O)O)C(=O)O)cccc2c1C(F)(F)F (stereo unspecified)
900 | – | COc1ccc2c(C(=O)N(CC(=O)O)CC(=O)O)cccc2c1C(F)(F)F
6400 | – | COc1ccc2c(C(=O)N(CC(=O)O)C(=O)OCC(C)(C)C)c(Br)ccc2c1C(F)(F)F
7700 | – | COc1ccc2c(C(=O)N(CC(=O)O)C(=O)OCC(C)C)c(Br)ccc2c1C(F)(F)F
1200 | – | COc1ccc2c(C(=O)NC(CC(=O)O)C(=O)O)cccc2c1Br (stereo unspecified)
590 | – | COc1ccc2c(C(=O)NC(CCC(=O)O)C(=O)O)cccc2c1Br (stereo unspecified)
5000 | > 100000 | COC(=O)N(CC(=O)O)C(=O)c1c(Cl)ccc2c(C(F)(F)F)c(OC)ccc12
1300 | – | COc1ccc2c(C(=O)NC(CC(=O)O)C(=O)O)cccc2c1C(F)(F)F (stereo unspecified)

Compound | IC50 [1] [nM] | IC50 (DNA polymerase beta) [nM]
COC(=O)N(CC(=O)O)C(=O)c1cccc2c(C(F)(F)F)c(OC)ccc12 | > 26000 | –
COC(=O)N(CC(=O)O)C(=O)c1c(-c2ccc(Cl)cc2)ccc2c(C(F)(F)F)c(OC)ccc12 | > 20000 | –
COC(=O)N(CCC(=O)O)C(=O)c1c(Br)ccc2c(C(F)(F)F)c(OC)ccc12 | > 10000 | –
COc1ccc2ccccc2c1C(=O)NC(CC(=O)O)C(=O)O (stereo unspecified) | > 10000 | –
